Published values collected from several papers.
Lines come from different studies, so protocols differ.
ADRA1B: Alpha-1B adrenergic receptor (ADRA1B, Homo sapiens, UniProt P35368)
CASP1: Caspase-1 (CASP1, Homo sapiens, UniProt P29466)
PPARA: Peroxisome proliferator-activated receptor alpha (PPARA, Homo sapiens, UniProt Q07869)

COc1ccc2c(c1)C(=O)N(CCN1CCN(c3ccccc3OC)CC1)C2  Ki (ADRA1B; ligand displacement, radioligand): 0.0387 µM
CC(=O)N[C@@H](CC(C)C)C(=O)N[C@@H](CC(C)C)C(=O)N[C@@H](CCCN=C(N)N)C(=O)N[C@H](C(=O)N[C@@H](CCCCN)C(=O)N[C@@H](CCCN=C(N)N)C(N)=O)C(C)C  Ki (Proprotein convertase subtilisin/kexin type 7 (Homo sapiens, UniProt Q16549); enzyme activity, inhibitor): 2.7 µM
O=C1c2ccccc2CCCN1CCCCN1CCN(c2ccccn2)CC1  Ki (ADRA1B; ligand displacement, radioligand): 2.54 µM
CSC[C@H]1CN(Cc2c[nH]c3c(N)ncnc23)C[C@@H]1O  Ki (5'-methylthioadenosine/S-adenosylhomocysteine nucleosidase (Staphylococcus aureus, UniProt Q5HFG2); enzyme activity, inhibitor): 0.0078 µM
CCCCN1CCC(COC(=O)c2ccc(N)c(OCF)c2)CC1  Ki (ADRA1B; cell-free assay, radioligand): > 10 µM
CCCC[C@H](NC(=O)[C@H](C)c1c(C)[nH]c2ccc(O)cc12)c1ncc(-c2cc3ccccc3nc2OC)[nH]1  Ki (Histone deacetylase 3 (HDAC3, Homo sapiens, UniProt O15379); enzyme activity, inhibitor): 0.06 µM
O=c1c(O)c(-c2cc(O)c(O)c(O)c2)oc2cc(O)cc(O)c12  Ki (CASP1; enzyme activity, inhibitor, fluorescence): 14.3 µM
Cc1cccc(C(=O)NCN2CCN(c3ccccc3C#N)CC2)c1  Ki (D(2) dopamine receptor (Drd2, Rattus norvegicus, UniProt P61169); ligand displacement, radioligand; cell membranes): 1.38 µM
O=c1c(O)c(-c2ccc(O)cc2)oc2cc(O)cc(O)c12  Ki (CASP1; enzyme activity, inhibitor, fluorescence): > 300 µM
O=C(Nc1ccc(Oc2ncccn2)cc1C(=O)O)c1ccc(Cl)cc1Cl  Ki (PPARA; ligand displacement, TR-FRET): 4.42 µM
CS(=O)(=O)Nc1ccc[nH]c1=S  Ki (Insulin-degrading enzyme (IDE, Homo sapiens, UniProt P14735); cell-free assay, inhibitor): > 200 µM
CC(=O)N[C@@H](CCCNC(=N)N)C(=O)NCCOCCOCC(=O)N[C@H](CC(=O)O)C(=O)N1CCC[C@H]1B(O)O  Ki (Prolyl endopeptidase (PREP, Homo sapiens, UniProt P48147); enzyme activity, inhibitor, fluorescence): 0.0239 µM
O=C(O)c1c(Sc2ccccc2)c2cc(Cl)ccc2n1Cc1ccc(Cl)cc1  Ki (PPARA; ligand displacement, TR-FRET): 19.7 µM
